Measurements taken from ChEMBL document CHEMBL3407481, “Pyridine C-region analogs of 2-(3-fluoro-4-methylsulfonylaminophenyl)propanamides as potent TRPV1 antagonists” (Eur J Med Chem, 2015).
One block for each molecule: values may come before it.

Tests used:
[1] = target: T1, Transient receptor potential cation channel subfamily V member 1 (Homo sapiens, UniProt Q8NER1); experiment: Antagonist activity at human TRPV1 expressed in CHO cells assessed as inhibition of capsaicin-induced activity by FLIPR assay; type: cell-based
Mus musculus [2] = experiment: Analgesic activity in mouse assessed as inhibition of formalin-induced response at 0.1 mg/kg, po; type: functional
Summary of the method: (§1)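 Formalin test in mice after oral dosing. Values are tabulated as MPE and described as % inhibition of the nociceptive response.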

Mus musculus [3] = experiment: Inhibition in capsaicin-induced hypothermia in mouse at 0.3 mg/kg, po 15 min before capsaicin challenge measured 30 mins post capsaicin treatment; type: functional
[4] = target: T1, Transient receptor potential cation channel subfamily V member 1; experiment: Antagonist activity at human TRPV1 expressed in CHO cells assessed as inhibition of N-arachidonoyl dopamine-induced activity by FLIPR assay; type: cell-based
[5] = target: T1, Transient receptor potential cation channel subfamily V member 1; experiment: Antagonist activity at human TRPV1 expressed in CHO cells assessed as inhibition of pH-induced activity by FLIPR assay; type: cell-based
[6] = target: T1, Transient receptor potential cation channel subfamily V member 1; experiment: Antagonist activity at human TRPV1 expressed in CHO cells assessed as inhibition of heat at 45 degC-induced activity by FLIPR assay; type: cell-based
Mus musculus [7] = experiment: Analgesic activity in mouse assessed as inhibition of formalin-induced response at 0.3 mg/kg, po; type: functional; summary of the method: as §1
Mus musculus [8] = experiment: Inhibition in capsaicin-induced hypothermia in mouse at 10 mg/kg, po 15 min before capsaicin challenge measured 30 mins post capsaicin treatment; type: functional
Mus musculus [9] = experiment: Inhibition in capsaicin-induced hypothermia in mouse at 0.1 mg/kg, po 15 min before capsaicin challenge measured 30 mins post capsaicin treatment; type: functional
Mus musculus [10] = experiment: Inhibition in capsaicin-induced hypothermia in mouse at 1 mg/kg, po 15 min before capsaicin challenge measured 30 mins post capsaicin treatment; type: functional
Mus musculus [11] = experiment: Inhibition in capsaicin-induced hypothermia in mouse compound dosed orally before capsaicin challenge measured 30 mins post capsaicin treatment; type: functional, organism-based
Mus musculus [12] = experiment: Analgesic activity in mouse assessed as inhibition of formalin-induced response at 1 mg/kg, po; type: functional; summary of the method: as §1

T1 sequence (Q8NER1 whole entry): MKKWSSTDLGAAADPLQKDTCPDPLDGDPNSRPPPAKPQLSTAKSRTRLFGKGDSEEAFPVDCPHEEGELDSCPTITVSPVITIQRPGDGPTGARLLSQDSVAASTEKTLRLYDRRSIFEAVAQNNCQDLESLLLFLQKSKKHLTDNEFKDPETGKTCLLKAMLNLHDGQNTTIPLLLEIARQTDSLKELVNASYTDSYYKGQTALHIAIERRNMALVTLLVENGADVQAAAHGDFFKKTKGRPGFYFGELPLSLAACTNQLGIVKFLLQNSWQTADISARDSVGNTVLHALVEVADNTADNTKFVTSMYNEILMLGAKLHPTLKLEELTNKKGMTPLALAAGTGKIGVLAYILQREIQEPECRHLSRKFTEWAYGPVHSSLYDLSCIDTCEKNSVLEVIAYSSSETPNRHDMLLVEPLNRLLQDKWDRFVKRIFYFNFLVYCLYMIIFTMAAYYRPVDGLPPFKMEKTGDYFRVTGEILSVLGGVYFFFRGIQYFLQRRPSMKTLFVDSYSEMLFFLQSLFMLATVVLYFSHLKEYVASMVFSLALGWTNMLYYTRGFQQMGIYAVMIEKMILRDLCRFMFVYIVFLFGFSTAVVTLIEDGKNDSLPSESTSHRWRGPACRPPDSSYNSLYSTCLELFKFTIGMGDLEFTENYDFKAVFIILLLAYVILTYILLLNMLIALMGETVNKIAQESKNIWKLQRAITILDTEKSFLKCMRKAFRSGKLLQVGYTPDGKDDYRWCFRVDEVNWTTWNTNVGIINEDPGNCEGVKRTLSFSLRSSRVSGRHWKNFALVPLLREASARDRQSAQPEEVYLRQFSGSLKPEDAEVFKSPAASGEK

SMILES: CCCCCCOc1nc(C(F)(F)F)cc(C)c1CNC(=O)C(C)c1ccc(NS(C)(=O)=O)c(F)c1 (stereo not drawn)
Ki ([1]; read-out: Ki): 100 nM

SMILES: CC(C(=O)NCc1ncc(C(F)(F)F)cc1N1CCCC1)c1ccc(NS(C)(=O)=O)c(F)c1 (stereo not drawn)
Ki ([1]; cho): Not Active

SMILES: CC(C(=O)NCc1ccc(C(F)(F)Cl)nc1N1CCCCCC1)c1ccc(NS(C)(=O)=O)c(F)c1 (stereo not drawn)
Ki ([1]; read-out: Ki): 0.5 nM

SMILES: CC(C(=O)NCc1ccc(C(F)(F)Cl)nc1SC1CCCCC1)c1ccc(NS(C)(=O)=O)c(F)c1 (stereo not drawn)
Ki ([1]; read-out: Ki): 3 nM

SMILES: CC1CCN(c2nc(C3CC3)ccc2CNC(=O)C(C)c2ccc(NS(C)(=O)=O)c(F)c2)CC1 (stereo not drawn)
Ki ([1]; read-out: Ki): 0.9 nM

SMILES: CC1CCN(c2nc(C(F)(F)F)ccc2CNC(=O)C(C)c2ccc(NS(C)(=O)=O)c(F)c2)CC1 (stereo not drawn)
Ki [4]: 0.02 nM | IC50 [5]: 15.8 nM

SMILES: CC(C(=O)NCc1ccc(C(F)(F)Cl)nc1OC1CCCC1)c1ccc(NS(C)(=O)=O)c(F)c1 (stereo not drawn)
inhibition in vivo at 10 mg/kg (Mus musculus [8]): 92% | inhibition in vivo at 0.3 mg/kg (Mus musculus [3]): 41% | inhibition in vivo at 0.1 mg/kg (Mus musculus [9]): 23% | Ki [4]: 0.04 nM | inhibition in vivo at 1 mg/kg (Mus musculus [10]): 60% | IC50 [6]: 19.3 nM | inhibition (Mus musculus [11]): Dose-dependent effect | MPE (Mus musculus [7]): 29% | MPE (Mus musculus [12]): 15%

Second part, led by results:

Ki ([1]; read-out: Ki): 59 nM
SMILES: CC1CCN(c2nc(-c3ccc(F)cc3)ccc2CNC(=O)C(C)c2ccc(NS(C)(=O)=O)c(F)c2)CC1 (stereo not drawn)

Ki ([1]; read-out: Ki): 1.1 nM
SMILES: CC(C(=O)NCc1ccc(C2CC2)nc1N1CCCCC1)c1ccc(NS(C)(=O)=O)c(F)c1 (stereo not drawn)

Ki [4]: 0.02 nM | IC50 [5]: 8.3 nM | IC50 [6]: 7 nM | Ki ([1]; read-out: Ki): 0.3 nM
SMILES: CCCCOc1nc(C(F)(F)Cl)ccc1CNC(=O)C(C)c1ccc(NS(C)(=O)=O)c(F)c1 (stereo not drawn)
MPE (Mus musculus [2]): 56% | inhibition in vivo at 0.3 mg/kg (Mus musculus [3]): 43% | MPE (Mus musculus [7]): 73%

Ki ([1]; read-out: Ki): 28.6 nM
SMILES: CC(C(=O)NCc1ncc(C(F)(F)F)cc1N1CCCCC1)c1ccc(NS(C)(=O)=O)c(F)c1 (stereo not drawn)

Ki ([1]; read-out: Ki): 1 nM
SMILES: CC1CC(C)CN(c2nc(C(F)(F)Cl)ccc2CNC(=O)C(C)c2ccc(NS(C)(=O)=O)c(F)c2)C1 (mixture of isomers)

Ki ([1]; read-out: Ki): 1.3 nM
SMILES: CC(C(=O)NCc1ccc(C(F)(F)Cl)nc1N1CCCCC1)c1ccc(NS(C)(=O)=O)c(F)c1 (stereo not drawn)
